In ChEMBL document CHEMBL1122927, “Metabolism of the nigrostriatal toxin 1-methyl-4-phenyl-1,2,3,6-tetrahydropyridine by liver homogenate fractions” (J Med Chem, 1985):

Key:
Assay type in all cases: ADME
Conditions in all cases: microsomes
Oryctolagus cuniculus [1] = species on record: Oryctolagus cuniculus; experiment: Formation of metabolite by rabbit liver microsomal preparation in presence of SKF525A,at 2 hour
Outline: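 Rabbit liver microsomes were preincubated 5 min with SKF 525A (5 × 10⁻⁴ M) before MPTP (0.5–1.0 mM) was added. Run in 100 mM Hepes pH 7.6 with an NADPH-generating system, 2–3 mg protein/mL, 37 °C, 2 h. Stopped with cold acetonitrile. Nor and N-oxide products quantified by reverse-phase HPLC (254 nm) as nmol/mL per 2 h.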

Oryctolagus cuniculus [2] = species on record: Oryctolagus cuniculus; experiment: Formation of metabolite by rabbit liver microsomal preparation in absence of NADPH, at 2 hours
Outline: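 Rabbit liver microsomes (2–3 mg protein/mL), 100 mM Hepes pH 7.6, 0.5–1.0 mM MPTP, with the NADPH-generating system omitted; 37 °C for 2 h. Stopped with cold acetonitrile and centrifuged. Nor and N-oxide products measured by reverse-phase HPLC at 254 nm as nmol/mL per 2 h.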

Oryctolagus cuniculus [3] = species on record: Oryctolagus cuniculus; experiment: Formation of metabolite by rabbit liver microsomal preparation in presence of Co-O2 (90:10),at 2 hour
Outline: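 Buffer was saturated with CO-O2 (90:10), and incubation ran in sealed vials under that gas. Rabbit liver microsomes (2–3 mg protein/mL), 100 mM Hepes pH 7.6, NADPH-generating system, 0.5–1.0 mM MPTP, 37 °C, 2 h. Stopped with cold acetonitrile. Nor and N-oxide products quantified by reverse-phase HPLC (254 nm) as nmol/mL per 2 h.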

Oryctolagus cuniculus [4] = species on record: Oryctolagus cuniculus; experiment: Formation of metabolite by rabbit liver microsomal preparation in presence of N2,at 2 hour
Outline: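 Incubation under 100% N2, with N2-saturated buffer in sealed vials. Rabbit liver microsomes (2–3 mg protein/mL), 100 mM Hepes pH 7.6, NADPH-generating system, 0.5–1.0 mM MPTP, 37 °C, 2 h. Stopped with ice-cold acetonitrile. Nor and N-oxide products read by reverse-phase HPLC at 254 nm, expressed as nmol/mL per 2 h.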

Oryctolagus cuniculus [5] = species on record: Oryctolagus cuniculus; experiment: Formation of metabolite by rabbit liver microsomal preparation in presence of NADPH, at 2 hours
Outline: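 Male New Zealand white rabbit liver microsomes (100000g pellet, 2–3 mg protein/mL) in 100 mM Hepes pH 7.6 with an NADPH-generating system and 0.5–1.0 mM MPTP, in air, 37 °C, 2 h. Stopped with 2 volumes ice-cold acetonitrile, then centrifuged. Reverse-phase HPLC (acetonitrile/100 mM acetic acid 65:35, pH 5.6, 254 nm) quantified nor and N-oxide peaks as nmol/mL per 2 h.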

| Structure (SMILES) | Amount of metabolite (Oryctolagus cuniculus [1]) | Amount of metabolite (Oryctolagus cuniculus [2]) | Amount of metabolite (Oryctolagus cuniculus [3]) | Amount of metabolite (Oryctolagus cuniculus [4]) | Amount of metabolite (Oryctolagus cuniculus [5]) |
| --- | --- | --- | --- | --- | --- |
| C[N+]1([O-])CC=C(c2ccccc2)CC1 (stereo not given) | 170 nM ml-1 | 0 nM ml-1 | 160 nM ml-1 | 0 nM ml-1 | 190 nM ml-1 |
| C1=C(c2ccccc2)CCNC1 | 70 nM ml-1 | 0 nM ml-1 | 53 nM ml-1 | 16 nM ml-1 | 130 nM ml-1 |
